Screens from PubChem BioAssay.
T cruzi intra: inhibitors of intracellular Trypanosoma cruzi, primary screen, cell-based, plate reader, single point, set 2. AID 651903, 2012. activity score (inhibition), % at 5.01 µM. 22,000 compounds, 4.9% hits. intracellular Trypanosoma cruzi in host cells; in the data active = activity score above about 55%; inconclusive = no clear call, values can overlap the other calls;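 also: parasites and compound incubated about four days before reading; 0% = median of neutral control wells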
A1 apoptosis 2: A1 inhibitors via caspase activation, primary screen, cell-based, luminescence, HTS, two replicates | MEF A1-2A-BIM cells, caspase-Glo luminescence, 3 h; percent of clofoctol response, DMSO zero | caspase activation, % (test concentration not listed) | 24,000 tested, under 10 active | AID 2465, 2010; in the data active = caspase activation above about 5.9%; inconclusive = no clear call, values can overlap the other calls; inactive = below about 2.2%
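Material: A1-2A-BIM-expressing MEF cells. Buffer or medium: RPMI-1640 plus 10% FBS. Incubation: cells settled overnight, compound exposure 3 h at 37 °C, 5% CO2. Signal: Caspase-Glo 3/7 luminescence, 1 h at room temperature.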
INS-1E rescue: protection of INS-1E cells from cytokine death, primary screen, ATP luminescence, single point. INS-1E cytokine-induced death, 48 h; normalised: neutral wells 0, positive control 100. protection from cytokine-induced ATP loss, % at 10 µM. AID 488910, 2010. 20,000 compounds, 0.1% hits;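 active = mean replicate protection from cytokine-induced ATP loss at least 50% and at least 75% of replicates each reaching 50%; inconclusive = meets only one of the two criteria, mean or replicate share; inactive = fails both the mean and replicate share criteria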
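Assay system: INS-1E rat cells / Quantity: 8000 cells per well / Medium: RPMI without phenol red, 5% FBS / Probe or stimulus: three-cytokine cocktail (IFN-γ, TNF-α, IL-1β) / Dosing: one compound concentration, pin transfer / Timing: 48 h co-treatment, 10 min post-lysis read / Technique: CellTiter-Glo luminescence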
* hit, by the source's call; ? = inconclusive; . = no result given. This excerpt belongs to a sample that is enriched for hits.

SMILES | T cruzi intra | A1 apoptosis 2 | INS-1E rescue
C[C@@H]1CN([C@H](C)CO)C(=O)c2cccc(NC(=O)c3nc4ccccc4s3)c2O[C@@H]1CN(C)C(=O)Nc1ccc(C(F)(F)F)cc1 | -26 | . | -67
CN1C(=O)[C@@H]2[C@@H](CC(COc3ccccc3)=C3[C@@H](CCc4ccccc4)OB(O)C[C@@H]32)C1=O | . | 0 | .
O=C(N/N=C/c1ccc(OCc2ccccc2)cc1O)c1ccccc1O | . | -2 | .
C[C@H](CO)N1C[C@H](C)[C@@H](CN(C)S(=O)(=O)c2cccs2)Oc2c(NC(=O)c3nc4ccccc4s3)cccc2C1=O | 57* | 0 | -6
COc1ccc(S(=O)(=O)Nc2ccc3c(c2)CC(=O)N([C@H](C)CO)C[C@H](C)[C@H](CN(C)CC2CCCCC2)O3)cc1 | -4 | . | -25
C[C@H]1CN([C@@H](C)CO)C(=O)Cc2cc(N(C)C)ccc2O[C@@H]1CN(C)Cc1ccc(Oc2ccccc2)cc1 | 67* | 0 | -1
C[C@@H]1CCCCO[C@H](CN(C)Cc2ccc(C(F)(F)F)cc2)[C@@H](C)CN([C@H](C)CO)C(=O)c2cc(NC(=O)NC3CCCCC3)ccc2O1 | 44 | . | -14
C[C@H]1CN([C@@H](C)CO)C(=O)c2cccc(NC(=O)c3nc4ccccc4s3)c2O[C@@H]1CN(C)S(=O)(=O)c1cccs1 | 25 | 1 | -8
C[C@H](CO)N1C[C@H](C)[C@H](CN(C)Cc2ccc(Cl)c(Cl)c2)Oc2ccc(NC(=O)Nc3ccc(C(F)(F)F)cc3)cc2C1=O | 91* | -1 | -25
O=C(CCCCCC(=O)N/N=C/CCC1CCCCC1)NO | . | 1 | .
C[C@H](CO)N1C[C@H](C)[C@H](CN(C)Cc2ccc(Oc3ccccc3)cc2)Oc2c(NC(=O)c3nc4ccccc4s3)cccc2C1=O | 59* | 0 | -31
C[C@@H]1CN([C@H](C)CO)C(=O)c2cc(NC(=O)c3ccccc3)ccc2O[C@@H](C)CCCCO[C@H]1CN(C)C(=O)Nc1ccc(C(F)(F)F)cc1 | . | 2 | .
C[C@@H]1CCCCO[C@H](CN(C)Cc2ccc(Cl)c(Cl)c2)[C@@H](C)CN([C@@H](C)CO)C(=O)c2cc(NS(=O)(=O)c3ccc(Cl)cc3)ccc2O1 | . | 1 | .
C[C@H](CO)N1C[C@H](C)[C@H](CN(C)Cc2ccccc2)Oc2ncc(-c3cccc(C(F)(F)F)c3)cc2C1=O | ? | 0 | .
COc1ccc(CN(C)C[C@@H]2Oc3c(NC(=O)Nc4ccc(C(F)(F)F)cc4)cccc3C(=O)N([C@@H](C)CO)C[C@H]2C)cc1 | 67* | 0 | -95
C[C@H](CO)N1C[C@H](C)[C@H](CN(C)Cc2ccc(Cl)c(Cl)c2)Oc2ccc(NS(=O)(=O)c3ccccc3)cc2CC1=O | 38 | 0 | -5
COc1ccc(CN(C)C[C@@H]2Oc3ccc(NS(=O)(=O)c4cccs4)cc3CC(=O)N([C@H](C)CO)C[C@H]2C)cc1 | 16 | . | 4
C[C@@H]1CN([C@H](C)CO)C(=O)c2cc(N(C)C)ccc2O[C@@H](C)CCCCO[C@H]1CN(C)Cc1ccncc1 | . | 1 | .
C[C@H]1CN([C@@H](C)CO)C(=O)c2cccc(NC(=O)NC3CCCCC3)c2O[C@H]1CN(C)Cc1ccc(-c2ccccc2)cc1 | -29 | . | -19
C[C@@H]1CCCCO[C@H](CN(C)C(=O)NC2CCCCC2)[C@@H](C)CN([C@H](C)CO)C(=O)c2cc(NC(=O)Nc3ccc(C(F)(F)F)cc3)ccc2O1 | 64* | . | -9
C[C@@H]1CN([C@@H](C)CO)C(=O)c2cccc(NC(=O)Nc3ccc4c(c3)OCO4)c2O[C@H]1CN(C)C(=O)Nc1ccc(F)cc1 | 9 | 0 | 0
NC(=O)[C@@H]1[C@H]2C(=O)O[C@H](c3ccccc3)[C@H](c3ccccc3)N2[C@H](c2ccccc2OCCO)[C@@]12C(=O)Nc1ccc(C#CC3(O)CCCCCC3)cc12 | . | 0 | .
C[C@H]1CN([C@@H](C)CO)C(=O)Cc2cc(NC(=O)Nc3ccc(F)cc3)ccc2O[C@H]1CN(C)Cc1ccc(Cl)c(Cl)c1 | 64* | 2 | -52
C[C@@H]1CN([C@@H](C)CO)C(=O)Cc2cc(NC(=O)Nc3cccc4ccccc34)ccc2O[C@@H]1CN(C)Cc1ccc(Oc2ccccc2)cc1 | 68* | . | -1
CC(C)=CCC[C@@H](C)C/C=N/NC(=O)c1ccc(C(=O)NO)cc1 | 3 | 0 | -12
SMILES | T cruzi intra | A1 apoptosis 2 | INS-1E rescue
COc1ccc(Br)cc1/C=N/NC(=O)c1cccc(C(=O)NO)c1 | -24 | 0 | -6
C[C@H](CO)N1C[C@H](C)[C@H](CN(C)C(=O)NC2CCCCC2)Oc2ncc(C#Cc3ccc(C(F)(F)F)cc3)cc2C1=O | 88* | . | -27
C[C@H](CO)N1C[C@H](C)[C@H](CN(C)S(=O)(=O)c2ccc(F)cc2)Oc2ncc(-c3cccc(F)c3)cc2C1=O | 28 | 0 | .
CC(C)(C)/C=N/NC(=O)CCCCCCC(=O)O | -8 | . | -8
C[C@@H]1CN([C@@H](C)CO)C(=O)Cc2cc(NC(=O)Nc3ccc(C(F)(F)F)cc3)ccc2O[C@@H]1CN(C)Cc1ccc(C(=O)O)cc1 | -24 | 0 | 9
C[C@H]1CN([C@@H](C)CO)C(=O)Cc2cc(NC(=O)Cc3ccccc3)ccc2O[C@@H]1CN(C)Cc1ccc(C(F)(F)F)cc1 | 58* | 0 | -6
C[C@H](CO)N1C[C@H](C)[C@H](CN(C)S(=O)(=O)c2cccs2)Oc2ncc(C#Cc3ccc(F)cc3)cc2C1=O | 65* | . | .
COc1ccccc1CN1C(=O)c2ccccc2[C@@]2(Cc3ccccc3N(CCCN(C)C)C2=O)[C@@H]1c1ccc(CO)cc1 | . | -1 | .
O=C(N/N=C/c1c(O)ccc2ccccc12)c1ccccc1O | . | -5 | .
CC(C)=CCC[C@@H](C)C/C=N/NC(=O)c1ccccn1 | 4 | -1 | -1
C[C@H](CO)N1C[C@H](C)[C@H](CN(C)S(=O)(=O)c2cccc(F)c2)Oc2ncc(-c3cccc(C(F)(F)F)c3)cc2C1=O | 59* | . | .
C[C@H](CO)N1C[C@H](C)[C@@H](CN(C)CC2CC2)Oc2c(NC(=O)c3nc4ccccc4s3)cccc2C1=O | 27 | 0 | -18
O=C(N/N=C/c1ccccc1O)c1ccccc1O | 32 | . | -135
C[C@H]1CN([C@@H](C)CO)C(=O)c2cccc(NC(=O)NC3CCCCC3)c2O[C@@H]1CN(C)Cc1ccc(-c2ccccc2)cc1 | 36 | 0 | -10
C[C@H]1CN([C@@H](C)CO)C(=O)c2cccc(NC(=O)c3ccncc3)c2O[C@@H]1CN(C)C(=O)Nc1cccc2ccccc12 | 5 | 1 | 8
C[C@H]1CN([C@@H](C)CO)C(=O)c2cccc(NC(=O)Nc3ccc(C(F)(F)F)cc3)c2O[C@@H]1CN(C)Cc1ccc(Oc2ccccc2)cc1 | 30 | 1 | -34
O=C(N/N=C/[C@@H](O)[C@@H](O)[C@H](O)[C@H](O)CO)c1ccccc1O | -11 | 1 | -11
COc1ccc(/C=N/NC(=O)CCCCCC(=O)Nc2ccccc2O)c(OC)c1 | -11 | 0 | 19
